Results reported in ChEMBL document CHEMBL3407444, “Novel 2,4-disubstituted pyrimidines as potent, selective, and cell-permeable inhibitors of neuronal nitric oxide synthase” (J Med Chem, 2015).

Assays:
[1] = Inhibition of calmodulin-dependent bovine neuronal NOS using [3H]-arginine as substrate assessed as citrulline formation after 30 mins; design: species or system Bos taurus
[2] = target: Nitric oxide synthase 1 (Rattus norvegicus, UniProt P29476); assay: Binding affinity to recombinant rat neuronal NOS overexpressed in Escherichia coli assessed as production of nitric oxide from L-arginine measured for 5 mins by oxyhemoglobin NO capture assay
[3] = target: T1, Nitric oxide synthase 3 (Bos taurus, UniProt P29473); assay: Binding affinity to recombinant bovine endothelial NOS overexpressed in Escherichia coli assessed as production of nitric oxide from L-arginine measured for 5 mins by oxyhemoglobin NO capture assay
T1 sequence (P29473 whole entry): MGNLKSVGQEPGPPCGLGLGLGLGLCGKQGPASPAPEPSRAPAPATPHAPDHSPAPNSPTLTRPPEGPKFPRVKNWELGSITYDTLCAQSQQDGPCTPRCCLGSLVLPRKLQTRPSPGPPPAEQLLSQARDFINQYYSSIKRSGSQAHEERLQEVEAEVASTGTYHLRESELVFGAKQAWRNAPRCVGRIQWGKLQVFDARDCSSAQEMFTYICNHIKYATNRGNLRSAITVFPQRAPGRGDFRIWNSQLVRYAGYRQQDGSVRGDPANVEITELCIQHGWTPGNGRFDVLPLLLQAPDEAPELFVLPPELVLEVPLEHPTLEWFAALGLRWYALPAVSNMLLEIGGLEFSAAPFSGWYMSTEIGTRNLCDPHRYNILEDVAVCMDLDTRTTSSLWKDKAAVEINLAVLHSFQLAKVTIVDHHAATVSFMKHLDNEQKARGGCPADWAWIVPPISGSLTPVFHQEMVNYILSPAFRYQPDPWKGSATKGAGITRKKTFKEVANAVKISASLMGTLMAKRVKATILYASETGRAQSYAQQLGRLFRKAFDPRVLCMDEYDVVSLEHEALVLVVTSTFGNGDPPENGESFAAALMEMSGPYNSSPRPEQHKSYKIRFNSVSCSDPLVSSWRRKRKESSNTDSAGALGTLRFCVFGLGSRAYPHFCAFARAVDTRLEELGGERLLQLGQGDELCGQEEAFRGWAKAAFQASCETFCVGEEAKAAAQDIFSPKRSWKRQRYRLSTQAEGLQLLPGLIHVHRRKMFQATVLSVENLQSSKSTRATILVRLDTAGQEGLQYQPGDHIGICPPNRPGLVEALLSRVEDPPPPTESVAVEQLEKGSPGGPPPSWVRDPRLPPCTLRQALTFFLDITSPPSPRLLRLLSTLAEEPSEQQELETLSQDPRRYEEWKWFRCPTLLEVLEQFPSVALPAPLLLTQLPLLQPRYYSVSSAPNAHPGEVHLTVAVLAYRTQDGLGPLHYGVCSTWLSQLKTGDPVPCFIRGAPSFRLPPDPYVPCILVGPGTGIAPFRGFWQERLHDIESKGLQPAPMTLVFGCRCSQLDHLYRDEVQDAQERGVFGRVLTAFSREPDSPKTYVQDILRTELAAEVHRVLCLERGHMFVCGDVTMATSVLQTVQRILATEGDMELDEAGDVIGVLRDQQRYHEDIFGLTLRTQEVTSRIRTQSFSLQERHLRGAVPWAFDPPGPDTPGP
Method in brief: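 Purified recombinant bovine eNOS (E. coli-expressed) at 37 °C in 100 mM HEPES, 10% glycerol, pH 7.4, with 10 μM L-arginine and tetrahydrobiopterin, 100 μM NADPH, 0.83 mM CaCl2, ~320 units/mL calmodulin, and 3 μM human oxyhemoglobin. Methemoglobin formation read at 401 nm every 22 s for 5 min. Nine inhibitor concentrations (500 μM–50 nM), at least duplicate.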

[4] = target: T2, Nitric oxide synthase, inducible (Mus musculus, UniProt P29477); assay: Binding affinity to recombinant mouse macrophage inducible NOS overexpressed in Escherichia coli assessed as production of nitric oxide from L-arginine measured for 5 mins by oxyhemoglobin NO capture assay
T2 sequence (P29477 whole entry): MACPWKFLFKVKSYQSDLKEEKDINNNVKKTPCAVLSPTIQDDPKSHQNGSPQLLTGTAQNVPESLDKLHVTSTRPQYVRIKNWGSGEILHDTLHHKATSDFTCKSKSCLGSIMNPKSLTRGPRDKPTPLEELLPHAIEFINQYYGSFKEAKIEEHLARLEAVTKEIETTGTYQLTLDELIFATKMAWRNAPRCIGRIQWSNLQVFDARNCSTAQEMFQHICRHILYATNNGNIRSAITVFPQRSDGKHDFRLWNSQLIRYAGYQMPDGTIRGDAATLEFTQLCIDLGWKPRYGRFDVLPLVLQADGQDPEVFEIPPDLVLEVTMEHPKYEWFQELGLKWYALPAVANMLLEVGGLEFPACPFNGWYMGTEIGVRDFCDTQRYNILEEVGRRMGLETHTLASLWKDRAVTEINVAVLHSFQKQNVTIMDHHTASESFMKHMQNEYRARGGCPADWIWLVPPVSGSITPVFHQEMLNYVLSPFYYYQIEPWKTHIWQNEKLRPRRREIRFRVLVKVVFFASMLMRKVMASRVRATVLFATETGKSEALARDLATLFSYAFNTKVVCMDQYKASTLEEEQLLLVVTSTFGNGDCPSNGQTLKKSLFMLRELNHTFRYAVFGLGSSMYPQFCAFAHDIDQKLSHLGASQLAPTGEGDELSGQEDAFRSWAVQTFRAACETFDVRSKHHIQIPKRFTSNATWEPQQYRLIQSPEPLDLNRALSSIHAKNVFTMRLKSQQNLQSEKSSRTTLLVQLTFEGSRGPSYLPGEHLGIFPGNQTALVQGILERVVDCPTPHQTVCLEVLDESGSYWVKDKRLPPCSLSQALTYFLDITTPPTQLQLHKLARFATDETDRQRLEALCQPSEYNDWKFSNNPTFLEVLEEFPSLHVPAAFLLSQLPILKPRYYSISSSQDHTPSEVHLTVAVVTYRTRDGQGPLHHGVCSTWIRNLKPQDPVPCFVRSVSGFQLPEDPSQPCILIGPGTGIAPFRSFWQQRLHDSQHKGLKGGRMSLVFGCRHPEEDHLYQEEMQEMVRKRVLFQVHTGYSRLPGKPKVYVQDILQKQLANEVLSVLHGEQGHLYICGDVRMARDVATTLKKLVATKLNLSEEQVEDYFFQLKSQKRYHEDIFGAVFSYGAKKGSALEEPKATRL

[5] = target: Nitric oxide synthase 1 (Homo sapiens, UniProt P29475); assay: Binding affinity to recombinant human neuronal NOS overexpressed in Escherichia coli assessed as production of nitric oxide from L-arginine measured for 5 mins by oxyhemoglobin NO capture assay
[6] = Selectivity ratio of Ki for recombinant bovine endothelial NOS to Ki for recombinant rat neuronal NOS
[7] = Selectivity ratio of Ki for recombinant mouse macrophage inducible NOS to Ki for recombinant rat neuronal NOS
[8] = Selectivity ratio of Ki for recombinant human neuronal NOS to Ki for recombinant rat neuronal NOS
[9] = target: T3, Alpha-2C adrenergic receptor (Homo sapiens, UniProt P18825); assay: Binding affinity to human adrenergic alpha-2C receptor after 90 mins by radioligand displacement assay
T3 sequence (P18825 whole entry): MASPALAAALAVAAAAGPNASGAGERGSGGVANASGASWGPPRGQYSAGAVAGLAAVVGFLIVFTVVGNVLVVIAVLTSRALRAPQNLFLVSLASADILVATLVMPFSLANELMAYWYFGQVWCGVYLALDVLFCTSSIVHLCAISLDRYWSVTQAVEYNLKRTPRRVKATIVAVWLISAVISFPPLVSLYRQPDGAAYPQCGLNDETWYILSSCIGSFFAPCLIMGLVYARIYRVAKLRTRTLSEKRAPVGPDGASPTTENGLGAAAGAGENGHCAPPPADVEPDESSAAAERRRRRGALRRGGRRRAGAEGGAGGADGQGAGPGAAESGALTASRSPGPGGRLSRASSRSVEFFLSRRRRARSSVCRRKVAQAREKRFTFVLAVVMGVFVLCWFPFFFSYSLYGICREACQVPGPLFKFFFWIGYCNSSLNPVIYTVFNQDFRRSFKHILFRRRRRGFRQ

[10] = target: T4, Sigma non-opioid intracellular receptor 1 (Homo sapiens, UniProt Q99720); assay: Binding affinity to human sigma-1 receptor after 90 mins by radioligand displacement assay
[11] = target: CYP2C19 (Homo sapiens, UniProt P33261); assay: Inhibition of human liver microsomal CYP2C19 using S-mephenytoin as substrate at 10 uM preincubated for 5 mins followed by NADPH addition measured after 20 mins by LC-MS/MS analysis; format: ADME; details: liver microsomes, probe S-mephenytoin
Method in brief: (§1)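 Human liver microsomes in Kphos buffer, test compound at 10 μM (DMSO). Probe substrate added and preincubated 5 min at 37 °C, then started with NADPH. Incubation times: CYP3A4 (midazolam) 5 min, CYP2D6 (bufuralol) 10 min, CYP2C19 (S-mephenytoin) 20 min. Stopped with cold acetonitrile containing internal standard. Metabolites measured by LC-MS/MS; % inhibition from peak-area ratios relative to DMSO control.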

[12] = target: CYP2D6 (Homo sapiens, UniProt P10635); assay: Inhibition of human liver microsomal CYP2D6 using bufuralol as substrate at 10 uM preincubated for 5 mins followed by NADPH addition measured after 10 mins by LC-MS/MS analysis; format: ADME; details: liver microsomes, probe bufuralol; method in brief: as §1
[13] = target: CYP3A4 (Homo sapiens, UniProt P08684); assay: Inhibition of human liver microsomal CYP3A4 using midazolam as substrate at 10 uM preincubated for 5 mins followed by NADPH addition measured after 5 mins by LC-MS/MS analysis; format: ADME; details: liver microsomes, probe midazolam; method in brief: as §1
[14] = Permeability across apical to basolateral side in human Caco2 cells assessed as drug recovery at 10 uM after 2 hrs by LC/MS/MS analysis; format: ADME, cell-based; details: caco-2, 2 h
Method in brief: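 Caco-2 monolayers grown 3 weeks, integrity checked by Lucifer yellow transport. Compound 10 μM for 2 h added apically; apical buffer HBSS/10 mM HEPES with glucose, pH 6.5, basolateral transport buffer pH 7.4. Receiver side sampled and quantified by LC/MS/MS; recovery reported.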

[15] = target: 5-hydroxytryptamine receptor 2A (Homo sapiens) (UniProt P28223); assay: Binding affinity to human 5-HT2A receptor at 10 uM after 90 mins by radioligand displacement assay relative to control
[16] = target: T5, Alpha-2C adrenergic receptor (Homo sapiens) (UniProt P18825); assay: Binding affinity to human adrenergic alpha-2C receptor at 10 uM after 90 mins by radioligand displacement assay relative to control
T5 sequence (whole entry): T3 sequence (P18825 whole entry)

[17] = target: T4, Sigma non-opioid intracellular receptor 1; assay: Binding affinity to human sigma-1 receptor at 10 uM after 90 mins by radioligand displacement assay relative to control
[18] = species on record: Homo sapiens; assay: Binding affinity to human sigma-2 receptor at 10 uM after 90 mins by radioligand displacement assay relative to control
[19] = target: T6, 5-hydroxytryptamine receptor 1A (Homo sapiens) (UniProt P08908); details: 10 uM
T6 sequence (whole entry): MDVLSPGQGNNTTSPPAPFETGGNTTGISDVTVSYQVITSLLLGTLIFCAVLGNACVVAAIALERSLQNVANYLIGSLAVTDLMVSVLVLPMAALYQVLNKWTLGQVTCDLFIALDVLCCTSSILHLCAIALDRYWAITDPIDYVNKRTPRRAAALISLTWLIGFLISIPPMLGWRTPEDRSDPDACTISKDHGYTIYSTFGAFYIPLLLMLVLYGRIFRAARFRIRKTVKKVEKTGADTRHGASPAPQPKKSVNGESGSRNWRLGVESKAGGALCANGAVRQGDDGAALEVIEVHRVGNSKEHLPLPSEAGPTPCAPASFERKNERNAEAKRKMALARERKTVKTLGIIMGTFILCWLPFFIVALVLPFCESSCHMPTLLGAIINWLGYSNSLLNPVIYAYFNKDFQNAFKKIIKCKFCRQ

[20] = target: D(3) dopamine receptor (Homo sapiens) (UniProt P35462); details: 10 uM
Sequence of D(3) dopamine receptor (Homo sapiens) (P35462 whole entry): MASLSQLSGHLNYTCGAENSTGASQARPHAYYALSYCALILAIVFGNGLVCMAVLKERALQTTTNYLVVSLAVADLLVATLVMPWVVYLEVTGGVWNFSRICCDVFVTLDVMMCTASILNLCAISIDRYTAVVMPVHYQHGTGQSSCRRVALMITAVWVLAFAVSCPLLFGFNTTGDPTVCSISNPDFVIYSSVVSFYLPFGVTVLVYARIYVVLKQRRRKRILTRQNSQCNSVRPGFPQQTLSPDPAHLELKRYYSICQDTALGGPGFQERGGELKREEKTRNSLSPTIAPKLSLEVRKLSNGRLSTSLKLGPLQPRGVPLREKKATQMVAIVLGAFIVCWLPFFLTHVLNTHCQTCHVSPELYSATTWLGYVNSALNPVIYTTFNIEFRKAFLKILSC

Sequence of Nitric oxide synthase 1 (Rattus norvegicus, UniProt P29476) (P29476 whole entry): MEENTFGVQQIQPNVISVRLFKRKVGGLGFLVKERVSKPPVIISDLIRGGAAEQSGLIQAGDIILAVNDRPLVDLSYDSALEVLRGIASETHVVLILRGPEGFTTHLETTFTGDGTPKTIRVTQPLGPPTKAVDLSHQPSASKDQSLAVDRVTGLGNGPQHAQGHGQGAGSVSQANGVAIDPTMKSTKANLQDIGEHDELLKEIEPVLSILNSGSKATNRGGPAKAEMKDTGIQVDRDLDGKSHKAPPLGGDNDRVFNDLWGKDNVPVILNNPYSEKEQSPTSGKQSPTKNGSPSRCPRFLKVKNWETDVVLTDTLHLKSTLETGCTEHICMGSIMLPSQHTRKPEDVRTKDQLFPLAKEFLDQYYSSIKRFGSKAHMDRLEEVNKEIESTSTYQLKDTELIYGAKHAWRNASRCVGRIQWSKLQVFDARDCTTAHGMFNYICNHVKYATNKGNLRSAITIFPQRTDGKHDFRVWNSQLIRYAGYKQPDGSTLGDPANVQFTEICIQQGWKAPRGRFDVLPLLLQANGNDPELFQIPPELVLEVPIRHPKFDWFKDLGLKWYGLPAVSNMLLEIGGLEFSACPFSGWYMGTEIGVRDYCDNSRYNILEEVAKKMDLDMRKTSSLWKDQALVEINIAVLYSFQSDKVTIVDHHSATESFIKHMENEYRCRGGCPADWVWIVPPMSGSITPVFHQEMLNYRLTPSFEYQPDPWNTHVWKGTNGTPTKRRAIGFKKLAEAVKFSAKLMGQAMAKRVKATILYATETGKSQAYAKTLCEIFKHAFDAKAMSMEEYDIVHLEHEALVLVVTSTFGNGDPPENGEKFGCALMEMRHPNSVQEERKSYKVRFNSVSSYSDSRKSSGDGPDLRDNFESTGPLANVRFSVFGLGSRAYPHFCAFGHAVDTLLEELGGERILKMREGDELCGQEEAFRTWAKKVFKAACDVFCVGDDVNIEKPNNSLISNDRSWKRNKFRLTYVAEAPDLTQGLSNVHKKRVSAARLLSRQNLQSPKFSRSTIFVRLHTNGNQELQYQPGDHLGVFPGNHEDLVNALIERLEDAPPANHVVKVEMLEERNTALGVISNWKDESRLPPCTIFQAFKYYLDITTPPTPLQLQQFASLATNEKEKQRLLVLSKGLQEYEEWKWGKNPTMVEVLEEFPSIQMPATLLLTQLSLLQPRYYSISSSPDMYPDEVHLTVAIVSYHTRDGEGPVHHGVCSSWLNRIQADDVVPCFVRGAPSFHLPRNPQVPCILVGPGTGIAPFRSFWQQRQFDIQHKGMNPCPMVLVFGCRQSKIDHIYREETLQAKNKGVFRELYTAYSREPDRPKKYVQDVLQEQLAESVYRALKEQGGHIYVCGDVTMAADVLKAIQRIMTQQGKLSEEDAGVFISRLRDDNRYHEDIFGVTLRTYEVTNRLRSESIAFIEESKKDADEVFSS
Sequence of Nitric oxide synthase 1 (Homo sapiens, UniProt P29475) (P29475 whole entry): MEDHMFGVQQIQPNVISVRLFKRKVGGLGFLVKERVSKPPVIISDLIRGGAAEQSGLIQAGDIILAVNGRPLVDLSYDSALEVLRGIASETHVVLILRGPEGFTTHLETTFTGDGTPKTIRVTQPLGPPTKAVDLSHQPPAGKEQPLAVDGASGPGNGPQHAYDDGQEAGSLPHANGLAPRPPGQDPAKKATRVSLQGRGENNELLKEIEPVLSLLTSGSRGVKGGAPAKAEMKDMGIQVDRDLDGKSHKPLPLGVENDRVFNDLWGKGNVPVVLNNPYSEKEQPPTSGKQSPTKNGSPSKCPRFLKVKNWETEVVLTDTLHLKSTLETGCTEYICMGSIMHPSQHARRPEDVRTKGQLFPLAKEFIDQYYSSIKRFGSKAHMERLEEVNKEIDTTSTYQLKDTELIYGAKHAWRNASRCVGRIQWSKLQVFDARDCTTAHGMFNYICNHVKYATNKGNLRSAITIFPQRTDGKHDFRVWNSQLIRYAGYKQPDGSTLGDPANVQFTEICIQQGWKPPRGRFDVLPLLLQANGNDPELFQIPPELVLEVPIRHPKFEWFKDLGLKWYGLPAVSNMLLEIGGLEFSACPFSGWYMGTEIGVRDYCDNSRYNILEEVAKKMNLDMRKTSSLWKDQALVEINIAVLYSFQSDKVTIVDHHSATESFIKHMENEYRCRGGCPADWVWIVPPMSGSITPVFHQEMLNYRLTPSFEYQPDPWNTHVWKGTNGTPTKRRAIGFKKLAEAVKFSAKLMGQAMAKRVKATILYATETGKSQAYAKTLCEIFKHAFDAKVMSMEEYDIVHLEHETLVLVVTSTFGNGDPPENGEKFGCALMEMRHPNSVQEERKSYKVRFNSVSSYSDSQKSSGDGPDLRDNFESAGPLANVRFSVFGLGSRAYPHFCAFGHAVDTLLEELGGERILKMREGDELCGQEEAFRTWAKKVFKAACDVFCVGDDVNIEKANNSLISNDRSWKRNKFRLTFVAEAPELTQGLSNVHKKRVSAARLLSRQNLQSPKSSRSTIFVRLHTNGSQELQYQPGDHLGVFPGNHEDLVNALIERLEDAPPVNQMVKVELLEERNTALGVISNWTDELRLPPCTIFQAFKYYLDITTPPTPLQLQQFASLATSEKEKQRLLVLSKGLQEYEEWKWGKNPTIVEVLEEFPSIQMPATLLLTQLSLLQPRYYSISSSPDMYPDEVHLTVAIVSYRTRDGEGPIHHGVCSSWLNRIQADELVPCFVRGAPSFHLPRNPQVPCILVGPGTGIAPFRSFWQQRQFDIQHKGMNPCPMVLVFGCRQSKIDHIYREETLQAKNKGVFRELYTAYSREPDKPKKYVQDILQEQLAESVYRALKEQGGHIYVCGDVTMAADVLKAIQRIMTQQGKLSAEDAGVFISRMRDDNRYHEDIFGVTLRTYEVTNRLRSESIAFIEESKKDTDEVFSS
T4 sequence (Q99720 whole entry): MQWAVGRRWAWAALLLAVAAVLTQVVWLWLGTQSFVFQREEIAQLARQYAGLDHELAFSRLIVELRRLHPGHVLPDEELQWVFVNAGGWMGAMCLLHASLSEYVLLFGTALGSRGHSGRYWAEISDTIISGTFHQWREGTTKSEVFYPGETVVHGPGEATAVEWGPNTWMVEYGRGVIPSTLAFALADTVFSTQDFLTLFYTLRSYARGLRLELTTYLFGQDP
Sequence of 5-hydroxytryptamine receptor 2A (Homo sapiens) (P28223 whole entry): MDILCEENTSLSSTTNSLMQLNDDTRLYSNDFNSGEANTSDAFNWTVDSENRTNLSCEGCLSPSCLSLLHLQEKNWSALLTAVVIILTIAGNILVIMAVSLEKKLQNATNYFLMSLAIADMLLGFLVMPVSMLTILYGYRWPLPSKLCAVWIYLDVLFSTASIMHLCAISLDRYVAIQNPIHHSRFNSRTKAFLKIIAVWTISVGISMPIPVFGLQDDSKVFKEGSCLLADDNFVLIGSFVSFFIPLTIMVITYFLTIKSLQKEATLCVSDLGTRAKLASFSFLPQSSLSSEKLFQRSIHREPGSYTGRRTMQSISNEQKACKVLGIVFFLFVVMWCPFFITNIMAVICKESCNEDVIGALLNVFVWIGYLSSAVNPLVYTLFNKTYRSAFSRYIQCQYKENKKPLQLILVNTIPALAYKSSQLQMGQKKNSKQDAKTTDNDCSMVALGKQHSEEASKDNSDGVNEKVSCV
Sequence of CYP3A4 (P08684 whole entry): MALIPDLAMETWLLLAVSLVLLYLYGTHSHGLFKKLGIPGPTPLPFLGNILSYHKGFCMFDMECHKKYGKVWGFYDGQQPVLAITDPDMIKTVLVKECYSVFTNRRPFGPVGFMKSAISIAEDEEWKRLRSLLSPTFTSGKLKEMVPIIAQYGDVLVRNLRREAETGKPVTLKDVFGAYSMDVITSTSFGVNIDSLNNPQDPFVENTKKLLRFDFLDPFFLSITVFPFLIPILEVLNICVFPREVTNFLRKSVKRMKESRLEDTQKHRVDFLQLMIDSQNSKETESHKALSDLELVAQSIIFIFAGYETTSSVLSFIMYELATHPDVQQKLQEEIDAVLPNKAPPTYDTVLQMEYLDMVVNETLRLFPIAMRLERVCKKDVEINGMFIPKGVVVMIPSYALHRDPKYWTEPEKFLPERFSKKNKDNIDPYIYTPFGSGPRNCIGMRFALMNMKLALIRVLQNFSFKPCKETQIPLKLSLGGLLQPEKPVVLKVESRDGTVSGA
Sequence of CYP2C19 (P33261 whole entry): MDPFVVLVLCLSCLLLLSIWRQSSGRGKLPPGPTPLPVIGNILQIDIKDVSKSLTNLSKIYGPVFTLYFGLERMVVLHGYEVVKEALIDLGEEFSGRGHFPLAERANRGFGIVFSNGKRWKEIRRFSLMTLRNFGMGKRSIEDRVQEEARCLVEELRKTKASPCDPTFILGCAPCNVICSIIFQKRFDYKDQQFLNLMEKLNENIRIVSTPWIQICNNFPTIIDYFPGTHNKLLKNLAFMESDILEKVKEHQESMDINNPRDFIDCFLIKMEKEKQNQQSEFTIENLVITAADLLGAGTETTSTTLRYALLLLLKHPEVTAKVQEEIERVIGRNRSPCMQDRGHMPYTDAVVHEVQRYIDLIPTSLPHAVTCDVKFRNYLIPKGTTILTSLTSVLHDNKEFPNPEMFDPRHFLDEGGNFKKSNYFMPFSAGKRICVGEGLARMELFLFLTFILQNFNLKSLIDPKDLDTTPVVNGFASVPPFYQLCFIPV

c1c[nH]cn1 [IMIDAZOLE]
IC50 [1]: 200 µM

Fc1cccc(C[C@H]2C[C@@H]2NCCc2ccnc(-n3ccnc3)n2)c1
Ki [2]: 0.15 µM
Ki [3]: 40 µM
Ki [4]: 3000 nM
Ki [5]: 873 nM

Cc1nccn1-c1nccc(CCNCCCc2cccc(F)c2)n1
Ki [2]: 11.5 µM

Cc1cn(-c2nccc(CCNCCCc3cccc(F)c3)n2)cn1
Ki [2]: 81 µM

Fc1cccc(C[C@@H]2C[C@H]2NCCc2ccnc(-n3ccnc3)n2)c1
Ki [2]: 0.018 µM
Ki [3]: 10.3 µM
Ki [4]: 2140 nM
Ki [5]: 137 nM

Fc1cccc(C2CC2CNCCc2ccnc(-n3ccnc3)n2)c1 (stereo not given)
Ratio Ki [6]: 71
Ratio Ki [7]: 34
Ratio Ki [8]: 6.4

Cl.Fc1cccc(CCCNCCc2ccnc(-n3ccnc3)n2)c1
Ki [9]: 200 nM
Ki [10]: 200 nM
inhibition at 20 min, 10 µM [11]: > 70%
inhibition at 10 min, 10 µM [12]: > 70%
inhibition at 5 min, 10 µM [13]: > 70%
Drug recovery [14]: 73%
inhibition [15]: 88%
inhibition [16]: 95%
inhibition [17]: 94%
inhibition [18]: 88%
inhibition [19]: 83%
inhibition [20]: 87%

c1ccc(-n2ccnc2)cc1
IC50 [1]: 25 µM

Clc1cccc(CCCNCCc2ccnc(-n3ccnc3)n2)c1
Ki [4]: 910 nM
Ratio Ki [6]: 253
Ratio Ki [7]: 28
Ratio Ki [8]: 3.9

Fc1cccc(CCNCCNc2ccnc(-n3ccnc3)n2)c1
Ratio Ki [6]: 109
Ratio Ki [7]: 17

Fc1cccc(CCCNCc2ccnc(-n3ccnc3)n2)c1
Ratio Ki [6]: 33
Ratio Ki [7]: 4

Cc1cncn1-c1nccc(CCNCCCc2cccc(F)c2)n1
Ki [2]: 0.06 µM
Ki [3]: 15.4 µM
Ki [4]: 24000 nM
Ki [5]: 303 nM

Fc1cccc(CCCNCCc2ccnc(-n3cncn3)n2)c1
Ki [2]: 27 µM
